# Assay results from ChEMBL document CHEMBL3576759, “Antineoplastic agents. 599. Total synthesis of dolastatin 16” (2015).
# Key:
# SF-268 [1] = assay: Growth inhibition of human SF268 cells using DMSO as solvent after 48 hrs by sulforhodamine B assay; assay type: functional
# Outline: (§1)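 NCI-standard SRB protocol. Cells in RPMI1640 with 5% fetal bovine serum were seeded in 96-well plates and held 24 h before serial compound dilutions were added. After 48 h, cells were fixed with trichloroacetic acid, stained with sulforhodamine B and read by optical density. GI50 is the concentration giving 50% reduction in net protein increase.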
# [2] = Growth inhibition of human BxPC3 cells using DMSO as solvent after 48 hrs by sulforhodamine B assay; assay type: functional, BXPC-3; outline: as §1
# NCI-H460 [3] = assay: Growth inhibition of human NCI-H460 cells using MeOH as solvent after 48 hrs by sulforhodamine B assay; assay type: functional; conditions: NCI-H460, 48 h; outline: as §1
# [4] = Growth inhibition of human BxPC3 cells using MeOH as solvent after 48 hrs by sulforhodamine B assay; assay type: functional; conditions: BXPC-3, 48 h; outline: as §1
# [5] = Growth inhibition of human KM20L2 cells using DMSO as solvent after 48 hrs by sulforhodamine B assay; assay type: functional, KM-20L2; outline: as §1
# MCF7 [6] = assay: Growth inhibition of human MCF7 cells using DMSO as solvent after 48 hrs by sulforhodamine B assay; assay type: functional; outline: as §1
# NCI-H460 [7] = assay: Growth inhibition of human NCI-H460 cells using DMSO as solvent after 48 hrs by sulforhodamine B assay; assay type: functional; outline: as §1
# MCF7 [8] = assay: Growth inhibition of human MCF7 cells using MeOH as solvent after 48 hrs by sulforhodamine B assay; assay type: functional; conditions: MCF7, 48 h; outline: as §1
# [9] = Growth inhibition of human KM20L2 cells using MeOH as solvent after 48 hrs by sulforhodamine B assay; assay type: functional; conditions: KM-20L2, 48 h; outline: as §1
# DU-145 [10] = assay: Growth inhibition of human DU145 cells using MeOH as solvent after 48 hrs by sulforhodamine B assay; assay type: functional; conditions: DU-145, 48 h; outline: as §1
# DU-145 [11] = assay: Growth inhibition of human DU145 cells using DMSO as solvent after 48 hrs by sulforhodamine B assay; assay type: functional; outline: as §1
# SF-268 [12] = assay: Growth inhibition of human SF268 cells using MeOH as solvent after 48 hrs by sulforhodamine B assay; assay type: functional; conditions: SF-268, 48 h; outline: as §1
GI50 (NCI-H460 [3]),GI50 (MCF7 [6]),GI50 (NCI-H460 [7]),GI50 (MCF7 [8]),GI50 (DU-145 [10]),GI50 (DU-145 [11]),SMILES,GI50 (SF-268 [1]),GI50 [2],GI50 [4],GI50 [5],GI50 [9],GI50 (SF-268 [12])
> 10 µg/mL,>10 µg/mL,>10 µg/mL,> 10 µg/mL,> 10 µg/mL,>10 µg/mL,CC(C)[C@H]1NC(=O)[C@@H]2CCCN2C(=O)[C@H]([C@H](C)Cc2ccccc2)NC(=O)[C@@H]2CCCN2C(=O)[C@@H](C(C)C)N(C)C(=O)[C@@H](C(C)C)OC(=O)[C@@H]2CCCN2C(=O)[C@H](C)OC(=O)[C@@H]1C (stereo in doubt; 1),>10 µg/mL,>10 µg/mL,> 10 µg/mL,>10 µg/mL,> 10 µg/mL,> 10 µg/mL
,0.027 µg/mL,0.27 µg/mL,,,0.009 µg/mL,CC(C)[C@H]1NC(=O)[C@@H]2CCCN2C(=O)[C@H]([C@H](C)Cc2ccccc2)NC(=O)[C@@H]2CCCN2C(=O)[C@@H](C(C)C)N(C)C(=O)[C@@H](C(C)C)OC(=O)[C@@H]2CCCN2C(=O)[C@H](C)OC(=O)[C@@H]1C (stereo in doubt),0.016 µg/mL,0.05 µg/mL,,0.013 µg/mL,,
